For one series, the system named is ZR-75-1. The series is described as follows: Growth inhibition of ZR-75-1 breast cancer cell line. Type of series: functional, cell-based. Particulars: Homo sapiens.
Series [1] addresses T1, Ornithine decarboxylase (Homo sapiens) (UniProt P11926).
T1 sequence (whole entry): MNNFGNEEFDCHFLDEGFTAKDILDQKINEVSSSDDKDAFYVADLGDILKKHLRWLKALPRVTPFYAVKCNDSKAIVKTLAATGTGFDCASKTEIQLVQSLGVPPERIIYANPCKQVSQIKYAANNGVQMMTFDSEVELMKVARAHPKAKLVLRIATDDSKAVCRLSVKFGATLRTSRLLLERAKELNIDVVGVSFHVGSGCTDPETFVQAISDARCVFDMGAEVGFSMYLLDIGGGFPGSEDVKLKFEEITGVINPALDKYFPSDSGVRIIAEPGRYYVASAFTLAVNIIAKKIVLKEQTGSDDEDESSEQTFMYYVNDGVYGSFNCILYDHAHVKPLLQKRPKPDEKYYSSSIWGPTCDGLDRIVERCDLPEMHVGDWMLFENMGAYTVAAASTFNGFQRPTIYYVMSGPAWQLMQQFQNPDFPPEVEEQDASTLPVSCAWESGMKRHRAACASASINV
The series is described as follows: Inhibition of ornithine decarboxylase (ODC). Set-up: concentration or dose not given beside the values. Particulars: concentration not given here.

Another series has as its system MCF7. The series is described as follows: Growth inhibition of MCF-7 breast cancer cell line. Type of series: functional, cell-based. The settings on record: Homo sapiens.
Series [2] has as its system NCI-H157. The series is described as follows: Effect of exposure of H157 non-SCLC (<10 uM) for 96-h, and accumulation of compound was determined. Type of series: functional, Homo sapiens.
The nature of series [3]: Growth inhibition of […] breast cancer cell line. The settings on record: Homo sapiens, MDA-MB-468. Type of series: functional, cell-based.
Series [4] concerns NCI-H157. The series is described as follows: In vitro activity against H157 non-small-cell lung tumor line (non-SCLC) cultures. The settings on record: Homo sapiens. Type of series: functional, cell-based.
Another series deals with Hs-578T. The series is described as follows: Growth inhibition of Hs 578.T breast cancer cell line. Type of series: functional, cell-based. The settings on record: Homo sapiens.
Series [5] has as its target T2, Diamine acetyltransferase 1 (Homo sapiens, UniProt P21673). The series is described as follows: Inhibitory activity of compound against SSAT extracted from superinduced H157 cells. Type of series: cell-free. The essentials: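 SSAT came from crude extracts of superinduced H157 cells and was assayed at saturating spermidine.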
The subject of series [6] is NCI-H157. The series is described as follows: Activity against H157 non-SCLC cells in culture. Type of series: functional, cell-based. Particulars: Homo sapiens.
Series [7] addresses T2, Diamine acetyltransferase 1. The series is described as follows: Effect of 10 uM on spermine/spermidine-N-acetyltransferase (SSAT) induction in non-SCLC cells. Type of series: cell-based. The procedure, abridged:
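NCI H157 non-small-cell lung tumor cells were exposed to 10 μM analogue. SSAT activity was assayed and expressed as pmol product/mg protein/min, then as fold increase over untreated control cells.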

The next series has as its system MDA-MB-231. The series is described as follows: Growth inhibition of MDA-MB-231 breast cancer cell line. Type of series: functional, cell-based. Particulars: Homo sapiens.
Series [8] relates to NCI-H157. The series is described as follows: Effect of exposure of H157 non-SCLC to compound (<10 uM) for 96-h, on natural polyamines and accumulation of the compound; Decrease. Type of series: functional, cell-based. Particulars: Homo sapiens. The essentials:
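H157 non-SCLC cells were treated with 10 μM analogue. Cellular putrescine, spermidine and spermine, plus the intracellular analogue, were quantified and compared with untreated control cells.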

The test system of the next series is T47D. The series is described as follows: Growth inhibition of T47D breast cancer cell line. Type of series: functional, cell-based. Particulars: Homo sapiens.
Series [9] concerns NCH82. The series is described as follows: In vitro activity against H82 small-cell lung tumor line (SCLC) cultures. Type of series: functional, cell-based. Particulars: Homo sapiens.
For series [10], the system named is NCI-H157. The series is described as follows: Putrescine level in NCI H157 non-SCLC tumor cells following 24-h treatment with 10 uM of compound( Values in parentheses are control values). Type of series: functional, Homo sapiens. The procedure, abridged:
(§1)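 NCI H157 non-SCLC cells were exposed to 10 μM analogue alongside untreated controls. Cellular polyamines and analogue were quantified. SSAT activity was assayed in the cells and reported as pmol product/mg protein/min.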

The nature of series [11]: Half-life period as determined by N-deethylation and stepwise removal of aminopropyl equivalents. Type of series: ADME.
The subject of series [12] is NCI-H157. The series is described as follows: Spermidine level in NCI H157 non-SCLC tumor cells following 24-h treatment with 10 uM of compound( Values in parentheses are control values). Type of series: functional, Homo sapiens. The essentials: as §1
The subject of series [13] is NCI-H157. The series is described as follows: Spermine level in NCI H157 non-SCLC tumor cells following 24-h treatment with 10 uM of compound( Values in parentheses are control values). Type of series: functional, Homo sapiens. The procedure, abridged: as §1
The test system of series [14] is NCI-H157. The series is described as follows: Spermine/Spermidine-N1-acetyltransferase activity in NCI H157 non-SCLC tumor cells following 24-h treatment with 10 uM of compound.( Values in parentheses are control values). Type of series: functional, Homo sapiens. The procedure, abridged:
as §1

The test system of series [15] is NCI-H157. The series is described as follows: CHENSpm level in NCI H157 non-SCLC tumor cells following 24-h treatment with 10 uM of compound( Values in parentheses are control values). Type of series: functional, Homo sapiens. The procedure, abridged:
as §1

In series [16] the target is S-adenosylmethionine decarboxylase (Homo sapiens) (UniProt P17707). The series is described as follows: Inhibition of Inhibition of human form of S-adenosyl-methionine decarboxylase enzyme (AdoMet-DC). Also noted: concentration or dose not given beside the values. Particulars: concentration not given here.
The test system of series [17] is NCI-H157. The series is described as follows: BENSpm level in NCI H157 non-SCLC tumor cells following 24-h treatment with 10 uM of compound( Values in parentheses are control values). Type of series: functional, Homo sapiens. The essentials:
as §1

The test system of series [18] is NCH82. The series is described as follows: Effect of 10 uM of compound on NCI H82 cell lines was assessed from the amount of spermidine (values in parentheses are those in the absence of compound). Type of series: functional, Homo sapiens.
For series [19], the system named is NCI-H157. The series is described as follows: Effect of 10 uM of compound on NCI H157 cell lines was assessed from the amount of SSAT (values in parentheses are those in the absence of compound). Type of series: functional, Homo sapiens. The essentials: (§2)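 Cells were exposed to 10 μM analogue, with untreated controls. SSAT was expressed as nmol product formed/mg protein in 24 h. The detection limit was 0.05 nmol/mg protein.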

Series [20] deals with NCH82. The series is described as follows: Effect of 10 uM of compound on NCI H82 cell lines was assessed from the amount of SSAT (values in parentheses are those in the absence of compound). Type of series: functional, Homo sapiens. The procedure, abridged: as §2
Series [21] deals with NCH82. The series is described as follows: Effect of 10 uM of compound on NCI H82 cell lines was assessed from the amount of spermine (values in parentheses are those in the absence of compound). Type of series: functional, Homo sapiens.
Series [22] deals with Trypanosoma brucei. The series is described as follows: In vitro growth Inhibitory activity against LAB 110 Strain of Trypanosoma brucei. Type of series: functional, organism-based. The procedure, abridged: (§3)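 In vitro growth inhibition was run against T. b. brucei LAB EATRO 110 and T. b. rhodesiense KETRI 243, KETRI 243 As-10-3 and KETRI 269. […] ">100" means no appreciable inhibition up to the highest concentration tested.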

The test system of series [23] is Trypanosoma brucei. The series is described as follows: In vitro growth Inhibitory activity against K269 Strain of Trypanosoma brucei. Type of series: functional, organism-based. The essentials:
as §3

The subject of series [24] is Trypanosoma brucei. The series is described as follows: In vitro growth Inhibitory activity against K243 As-10-3 Strain of Trypanosoma brucei. Type of series: functional, organism-based. The essentials: as §3
Series [25] has as its system Trypanosoma brucei. The series is described as follows: In vitro growth Inhibitory activity against K243 Strain of Trypanosoma brucei. Type of series: functional, organism-based. The essentials:
as §3

T2 sequence (P21673 whole entry): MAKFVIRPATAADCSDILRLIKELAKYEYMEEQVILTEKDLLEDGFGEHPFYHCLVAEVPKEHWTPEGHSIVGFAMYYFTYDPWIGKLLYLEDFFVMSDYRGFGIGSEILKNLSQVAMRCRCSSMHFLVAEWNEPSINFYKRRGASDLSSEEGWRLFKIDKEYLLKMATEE

Take `CCNCCCNCCCNCCCNCC1CC1`: the IC50 – broadly, the concentration that gives 50% inhibition – with ZR-75-1 came out at 1100 nM; in the series with MCF7 it was 1100 nM; in series [3] it was 600 nM; in the series on NCI-H157 [4], 700 nM; in the series with Hs-578T it was 200 nM; in series [5] it was 100000 nM. The IC50 stood at 800 nM in the series on NCI-H157 [6], 1300 nM in the series on MDA-MB-231, 400 nM in the series on T47D and 5200 nM in the series on NCH82 [9]. Further, the inhibition (commonly the relative decrease from the control value, in per cent) in [1] was greater than 50%. The Amount in the series on NCI-H157 [2] is >20 nM (mg of protein)-1. In [7], this compound showed an Induction greater than 500. Besides, the “Effect on polyamine pools” value in the series with NCI-H157 [8] was “Decrease”.

With `CCNCCCNCCCNCCCNCC` [BIS(ETHYL)NORSPERMINE], the Polyamine level in the series on NCI-H157 [10] is on record as 0; in the series on NCI-H157 [12], 0; with NCI-H157 [13] it was 0.51; with NCI-H157 [15] it was 0; in the series on NCI-H157 [17], 36.07. Also, the inhibition in series [1] and in series [16] was greater than 50% in each case. Also, the half-life (in general, how long it takes for the measured level to halve) in [11] turned out to be 1.22 h. In addition, the Amount in the series on NCI-H157 [2] is on record as >20 nM (mg of protein)-1. Moreover, the Induction in series [7] is greater than 500. Besides, the Activity in the series with NCI-H157 [14] was 148141 (pM of product) min-1 (mg of protein)-1. Moreover, in the series on NCI-H157 [8], the “Effect on polyamine pools” value is given as “Decrease”.

With `CCNCCCNCCCCNCCCNCC` [BIS(ETHYL)SPERMINE], the inhibition in [1] and in [16] was greater than 50% throughout. For the same compound, the Polyamine with NCH82 [18] is 3.07 nM (mg of protein)-1; in the series on NCI-H157 [19], 6511 nM (mg of protein)-1; with NCH82 [20], 60 nM (mg of protein)-1; with NCH82 [21], 10.06 nM (mg of protein)-1. Further, the Amount with NCI-H157 [2] is >20 nM (mg of protein)-1. The Induction in series [7] is greater than 500. In addition, the “Effect on polyamine pools” value in the series with NCI-H157 [8] is recorded as “Decrease”.

As for `COc1cccc(CNCCCNCCCCCCCNCCCNCc2cccc(OC)c2)c1`, the IC50 came to 22000 nM in the series on Trypanosoma brucei [22], 16500 nM in the series with Trypanosoma brucei [23], 5500 nM in the series with Trypanosoma brucei [24] and 18500 nM in the series on Trypanosoma brucei [25].

(Values after ChEMBL document CHEMBL1134460, “Terminally alkylated polyamine analogues as chemotherapeutic agents” (J Med Chem, 2001).)
